CAL PDZ FP-1 – untagged CAL PDZ binding inhibitors, primary screen, biochemical, fluorescence polarization, HTS. Golgi-associated PDZ and coiled-coil motif-containing protein (Homo sapiens), Q9HD26. inhibition, % at 24.9 µM. actives 0.92% (n = 300,000). AID 602252, 2012. purified CAL PDZ, TMR-peptide fluorescence polarization, 1 h;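 active = mean inhibition of at least 30% with at least half of replicates also reaching 30%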;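 note: 0% = DMSO neutral control and 100% = excess unlabeled competitor peptide PRC23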
CAL PDZ FP-2 – CAL PDZ peptide-binding inhibitors, primary screen, biochemical, fluorescence polarization, Cer-tagged CAL PDZ, HTS | Golgi-associated PDZ and coiled-coil motif-containing protein (Homo sapiens), Q9HD26 | purified CAL PDZ, TMR-peptide fluorescence polarization, 1 h | inhibition, % at 20 µM | actives 0.02% (n = 330,000) | AID 504414, 2011;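 active = highest replicate inhibition of at least 40%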;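 note: plate controls were DMSO neutral control wells for no effect and unlabeled competitor peptide control wells for full effect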
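Test system: purified CerCALP PDZ construct; Compound dosing: one concentration, 20 µM compound; Also added: TMR-labelled reporter peptide T*-PRC34 bound in PDZ groove; Read-out: inhibition from polarization loss; Controls: unlabelled peptide and DMSO controls; Signal: FP readout, S and P plane fluorescence; Incubation: 1 h at RT.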
CDK5 p35 inh – inhibitors of human CDK5/p35 kinase, primary screen, biochemical, single concentration | Cyclin-dependent kinase 5 (Homo sapiens) + Cyclin-dependent kinase 5 activator 1 (Homo … | actives 0.01% (n = 330,000) | Recombinant CDK5/p35, ADP-Glo luminescence, 60 min | inhibition, % at 10 µM;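 active = highest replicate inhibition of at least 50% and at least 75% of replicates reaching 50%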;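 note: plate controls were DMSO neutral control for no effect and GW8510 at 10 µM for full effect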
Target sequence (Q00535 whole entry, looked up): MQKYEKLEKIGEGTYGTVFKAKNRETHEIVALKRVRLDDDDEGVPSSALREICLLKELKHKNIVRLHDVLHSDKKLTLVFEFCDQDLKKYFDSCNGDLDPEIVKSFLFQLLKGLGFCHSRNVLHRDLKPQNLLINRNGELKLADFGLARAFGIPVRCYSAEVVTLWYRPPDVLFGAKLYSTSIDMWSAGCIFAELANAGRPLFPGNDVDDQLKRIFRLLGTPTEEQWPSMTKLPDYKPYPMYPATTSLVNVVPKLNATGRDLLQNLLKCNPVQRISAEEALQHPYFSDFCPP
Target sequence (Q15078 whole entry, looked up): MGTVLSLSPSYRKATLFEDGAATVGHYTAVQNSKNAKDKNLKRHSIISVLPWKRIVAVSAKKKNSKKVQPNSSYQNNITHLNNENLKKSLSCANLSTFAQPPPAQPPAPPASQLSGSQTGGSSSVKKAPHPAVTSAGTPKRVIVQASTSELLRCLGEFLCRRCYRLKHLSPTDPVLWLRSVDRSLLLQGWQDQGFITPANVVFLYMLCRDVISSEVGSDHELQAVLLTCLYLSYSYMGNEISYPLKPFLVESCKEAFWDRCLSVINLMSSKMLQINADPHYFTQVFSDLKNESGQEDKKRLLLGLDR
PvdQ inh – P. aeruginosa PvdQ acylase inhibitors, primary screen, biochemical, fluorescence, plate reader and imaging, single point; PvdQ acylase [Pseudomonas aeruginosa LESB58]; purified PvdQ acylase; inhibition, % at 10 µM; actives 0.063% (n = 340,000); AID 488965, 2010; in the data active = inhibition above about 30%, passing the limit was not always enough;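 note: 0% = vehicle neutral wells and 100% = reference inhibitor wells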
Dyrk1A ADPGlo – rat Dyrk1A kinase inhibitors, primary screen, biochemical, single point, plate reader; Dual specificity tyrosine-phosphorylation-regulated kinase 1A (Rattus norvegicus), Q63470; ADP-Glo luminescence, NFATc1 peptide; inhibition, % at 12.5 µM; actives 0.43% (n = 310,000); AID 504441, 2011; in the data active = inhibition above about 50%;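 note: plate controls were vehicle with enzyme for no effect and no enzyme for full effect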
TbMetRS inhib – T. brucei MetRS inhibitors, primary screen, biochemical, luminescence; actives 0.4% (n = 360,000); inhibition, % at 11.9 µM; AID 624268, 2012; methionyl-tRNA synthetase (Trypanosoma brucei brucei); purified T. brucei MetRS, ATP depletion, Kinase-Glo luminescence;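 active = inhibition above a per-plate cutoff of the control wells' mean inhibition plus 3 SD, cut at about 5.5% in these data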;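 note: 0% = DMSO wells median and 100% = median of wells with control inhibitor compound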
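Test system – parasite MetRS enzyme · Reagent – substrates ATP, L-methionine and bulk Escherichia coli tRNA · Doses – 11.9 µM compound single dose, 0.9% DMSO · Times – 15 min enzyme-compound preincubation, 2 h reaction, 10 min detection, 25 °C · Signal – Kinase-Glo luminescence, ATP depletion format · Controls – DMSO-only wells as low control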
Dyrk1A artifact – ADP-Glo luciferase interference without Dyrk1A, dose response, artefact control for Dyrk1A inhibitor project, biochemical, luminescence, cherry-pick, set 02. shares compounds with Dyrk1A ADPGlo. AC50, µM (series often up to 12 µM), without a hit: at the highest dose activity change, negative = inhibition. 1,300 tested, under 10 active. ADP-Glo luciferase artifact assay, no Dyrk1A. AID 588348, 2011;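 active = fitted half-maximal dose AC50 no more than ten times the top valid tested dose, with luminescence dropping as dose rises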
* marks the source's active call; other numbers are inactive results; . = no result given. Only some compounds are listed: those with a hit (about 1.4% of all), similar ones and a draw of the others.

SMILES | CAL PDZ FP-1 | CAL PDZ FP-2 | CDK5 p35 inh | PvdQ inh | Dyrk1A ADPGlo | TbMetRS inhib | Dyrk1A artifact
O=C(O)CSc1ncnc2scc(-c3ccccc3)c12 | 0 | -3 | 5 | -1 | 73* | 0 | 11%
O=c1c2c(O)cc(O)cc2oc2ccc(O)c(O[C@@H]3O[C@H](CO)[C@@H](O)[C@H](O)[C@H]3O[C@H]3O[C@H](CO)[C@@H](O)[C@H](O)[C@H]3O)c12 | -2 | -1 | 3 | 1 | 79* | 1 | 10%
Cc1cc(Br)cn2c(Cc3ccsc3)c(-c3cccc(Br)c3)nc12 | . | . | . | . | . | 0 | .
O=S1(=O)CC(N2CC=CC2)CN1Cc1cn(Cc2cccc(C(F)(F)F)c2)nn1 (stereo unspecified) | . | . | . | . | . | -1 | .
CC(=O)NC(c1ccccc1)c1nc(-c2cc3ccccc3o2)cs1 (stereo unspecified) | . | . | . | . | . | 0 | .
Cc1ccc(C)c(NC(=O)C2CCCN2S(=O)(=O)c2ccc3c(c2)n(C)c(=O)c(=O)n3C)c1 (stereo unspecified) | . | 0 | 0 | -10 | 2 | -1 | .
Cc1ccc(NC(=S)Nc2ccc3cn[nH]c3c2)cc1 | -6 | 3 | -4 | -17 | 63* | 0 | 12%
COCC(=O)Oc1c(S(=O)(=O)c2ccc(C)cc2)c(C)nn1-c1ccccc1 | -3 | . | 0 | 34* | -3 | -1 | .
O=C(O)CCC(=O)Nc1ccc(N2CCCCCC2)cc1 | 0 | 1 | 0 | -9 | 53* | 0 | 8%
COc1ccc2nc3c(cc2c1)c(NC(=O)c1cccs1)nn3CC(C)C | . | -1 | 43 | -7 | 89* | 0 | 9%
O=c1c(O)cccc2cc(O)c(O)c(O)c12 | 8 | 1 | 44 | 4 | 82* | 0 | 12%
COC(=O)c1[nH]c2cc(OC)ccc2c1N | -2 | -1 | 2 | -8 | 75* | 0 | 10%
COc1ccc(-c2c(NC(C)=O)n(C)c3ccccc3c2=O)cc1 | 45* | 17 | -1 | -11 | 0 | 0 | .
CCCN(CCC)CCNC(=O)c1cc2c(=O)n(C)c3ccccc3c2n1C | 4 | -2 | 2 | 1 | 70* | 0 | 10%
Cc1ncc(CN2CCCC(C(=O)Nc3ccc(-c4cscn4)cc3)C2)cn1 (stereo unspecified) | -2 | -4 | 0 | -4 | 4 | -1 | .
COCCN=C1N[C@@H](c2cccc(C(F)(F)F)c2)C(C(=O)OC)=C(C)N1Cc1ccccc1 | 4 | 0 | -1 | 3 | 57* | 0 | 8%
CC(C)c1ccc([C@@H]2O[C@H](CCc3ccccc3)CC3=C2C(=O)OC(C)(C)O3)cc1 | . | . | . | . | . | 0 | .
Cc1ccccc1N/C(=N/S(=O)(=O)c1ccccc1)c1ccc(F)cc1 | 7 | -2 | 1 | -12 | -1 | 0 | .
O=C1C(F)=CC(COC(c2ccccc2)(c2ccccc2)c2ccccc2)OC1n1cc(F)c(=O)[nH]c1=O (stereo unspecified) | -3 | -2 | 7 | -22 | 1 | 0 | .
O=c1oc2cc(O)ccc2s1 | -3 | 0 | 1 | -6 | -1 | 0 | .
COc1ccc(-n2c(C)c(C(C)=O)c3cc(OCC(N)=O)ccc32)cc1 | 38* | 2 | 1 | -18 | . | 0 | .
CCCCC(CC)CN=C(N)NC(N)=NCCCCCCN=C(N)NC(N)=NCC(CC)CCCC (stereo unspecified) | -2 | 0 | -2 | -21 | 52* | 1 | 12%
O=C1CCN(CCCc2ccccc2)CCN1[C@H](CO)c1ccccc1 | -1 | 0 | 0 | -6 | 51* | 0 | 9%
CCc1ccc(Nc2c([N+](=O)[O-])c(=O)oc3ccccc23)cc1 | -1 | -1 | 0 | -6 | . | 1 | .
Cc1ccc(C)c(NC(=S)NCCN(C2CCCCC2)C2CCCC2)c1 | 65* | -1 | 2 | -14 | -2 | 1 | .
SMILES | CAL PDZ FP-1 | CAL PDZ FP-2 | CDK5 p35 inh | PvdQ inh | Dyrk1A ADPGlo | TbMetRS inhib | Dyrk1A artifact
O=C(Nc1ccc2c(c1)OCCO2)c1[nH]c(C(F)(F)F)nc1-c1ccccc1 | . | . | . | . | . | 1 | .
Clc1ccc(OCCCc2nc(-c3ccncc3)no2)c(Cl)c1 | 33* | . | 0 | -8 | 18 | 1 | .
c1cncc(-c2csc(-c3cccnc3)n2)c1 | -7 | 0 | 3 | -11 | 86* | -1 | 9%
CCOC(=O)C1(Cc2cccc(Cl)c2)CCCN(C(=O)c2ccnn2C)C1 (stereo unspecified) | 41* | -1 | -1 | -9 | 0 | 0 | .
O=C(Nc1cccc2nsnc12)c1ccc2c(c1)OCO2 | -3 | . | 0 | -8 | 54* | -1 | 2%
CC(C)(C)c1ccc(S(=O)(=O)Nc2ccc(C(O)(C(F)(F)F)C(F)(F)F)cc2)cc1 | . | . | . | . | . | 0 | .
COc1ccccc1C(=O)NC(CCSC)C(=O)NC1CCCCCC1 (stereo unspecified) | . | -1 | 2 | -4 | 5 | -1 | .
CCN1CCN(CCCNC(=O)c2cc3cc4ccc(OC)cc4nc3o2)CC1 | . | -2 | -2 | -16 | 88* | 0 | 7%
O=C(OCc1nnc(-c2ccccc2)o1)c1ccc2c(c1)OCO2 | -2 | -3 | -1 | -11 | 3 | 0 | .
Cc1cccc(Nc2cc(C)c3c(O)cccc3n2)c1C | 8 | 0 | -2 | -13 | 68* | 0 | 7%
CSc1ccc(/C=N/NC(=O)CNc2cccc3ccccc23)cc1 | -4 | -1 | -4 | -13 | -1 | 0 | .
CCCNC(=O)C[C@H]1CC[C@@H]2[C@H](COC[C@@H](O)CN2C(=O)c2ccccn2)O1 | . | . | . | . | . | -1 | .
COc1ccc(NC(=O)CSc2nnnn2-c2ccc(OC)cc2)cc1 | 0 | -2 | 0 | 5 | -3 | -1 | .
COc1ccc(C(=O)ON=C(C)c2nccs2)cc1 | . | . | . | . | . | 0 | .
CCCCC1SC(N)=NC1=O (stereo unspecified) | -4 | 0 | 0 | -3 | -2 | 0 | .
c1cncc(-c2nc(-c3cccs3)cs2)c1 | 4 | -2 | 4 | -5 | 30 | 0 | .
N#CC(C#N)=C1C=CC=CN1/C(=C\c1ccco1)C(=O)c1ccccc1 | -1 | 0 | 0 | -11 | 63* | 0 | 6%

Source: PubChem BioAssay
